Drawing on ChEMBL document CHEMBL1250505, “Synthesis and biological property of some novel 1,3,4-oxadiazoles” (2010), this text covers zone of inhibition and Time for 3 molecules.

What all share (assay type): functional
Assay [1] relates to Pseudomonas aeruginosa. The assay is described as follows: Antibacterial activity against Pseudomonas aeruginosa at 100 ug/ml after 24 to 48 hrs by cup-plate method. The note with it: read-out: IZ. Summed up: (§1)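 Sterile nutrient agar cooled to […] and seeded with 18-24 h sub-cultures, then poured at about 45-50 mL per dish. Wells cut with a 6 mm sterile cork borer and filled with 0.1 mL of each of two test dilutions. Plates incubated inverted at 37 °C for 24–48 h; inhibition zone diameters measured in mm. Streptomycin and procaine penicillin served as standards.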

The subject of assay [2] is Bacillus subtilis. Kind of assay: Antibacterial activity against Bacillus subtilis at 100 ug/ml after 24 to 48 hrs by cup-plate method. The note with it: read-out: IZ. The method, boiled down: as §1
Assay [3] concerns Staphylococcus aureus. Kind of assay: Antibacterial activity against Staphylococcus aureus at 100 ug/ml after 24 to 48 hrs by cup-plate method. The note with it: read-out: IZ. The method, boiled down:
as §1

The test system of assay [4] is Mus musculus. Kind of assay: Analgesic activity in albino mouse assessed as paw licking latency at 100 mg/kg after 1 hr by Eddy's hot plate method. Summed up: (§2)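 Albino mice of either sex, fasted 24 h, 6 per group. Compounds given at 100 mg/kg; control group received 2% acacia suspension, standard group pentazocine 35 mg/kg. Hot plate held at 55 ± 1 °C. Reaction time is the time to lick a hind paw or leap off the plate, recorded at 0, 30, 60, 120 and 240 min after dosing.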

In assay [5] the test system is Mus musculus. Kind of assay: Analgesic activity in albino mouse assessed as paw licking latency at 100 mg/kg after 0.5 hrs by Eddy's hot plate method. Summed up: as §2
Assay [6] has as its system Pseudomonas aeruginosa. Kind of assay: Antibacterial activity against Pseudomonas aeruginosa at 50 ug/ml after 24 to 48 hrs by cup-plate method. The note with it: read-out: IZ. Summed up: as §1
For assay [7], the system named is Bacillus subtilis. The assay is described as follows: Antibacterial activity against Bacillus subtilis at 50 ug/ml after 24 to 48 hrs by cup-plate method. The note with it: read-out: IZ. The method, boiled down: as §1
The subject of assay [8] is Escherichia coli. The assay is described as follows: Antibacterial activity against Escherichia coli at 100 ug/ml after 24 to 48 hrs by cup-plate method. The following applies: read-out: IZ. The method, boiled down:
as §1

Assay [9] has as its system Escherichia coli. The assay is described as follows: Antibacterial activity against Escherichia coli at 50 ug/ml after 24 to 48 hrs by cup-plate method. The following applies: read-out: IZ. The method, boiled down: as §1
In assay [10] the test system is Staphylococcus aureus. Kind of assay: Antibacterial activity against Staphylococcus aureus at 50 ug/ml after 24 to 48 hrs by cup-plate method. The following applies: read-out: IZ. The method, boiled down: as §1
Assay [11] has as its system Mus musculus. The assay is described as follows: Analgesic activity in albino mouse assessed as paw licking latency at 100 mg/kg after 2 hrs by Eddy's hot plate method. The method, boiled down: as §2
Assay [12] has as its system Mus musculus. The assay is described as follows: Analgesic activity in albino mouse assessed as paw licking latency at 100 mg/kg after 4 hrs by Eddy's hot plate method. Summed up: as §2

SMILES strings stand for the structures.

Regarding `COc1ccccc1-c1cccc(-c2n[nH]c(=S)o2)c1`, the zone of inhibition at 100 µg/mL with Pseudomonas aeruginosa [1] is 18 mm; in the assay on Bacillus subtilis [2], 21 mm; in the assay on Staphylococcus aureus [3], 18 mm; in the assay on Escherichia coli [8] it was 18 mm. In addition, the Time was 5.84 s in the assay on Mus musculus [4], 4.94 s with Mus musculus [5], 7.61 s in the assay on Mus musculus [11] and 6.28 s with Mus musculus [12]. Further, the zone of inhibition at 50 µg/mL was found to be 11 mm in the assay with Pseudomonas aeruginosa [6], 10 mm with Bacillus subtilis [7], 12 mm with Escherichia coli [9] and 11 mm with Staphylococcus aureus [10].

On to `Fc1ccccc1-c1cccc(-c2n[nH]c(=S)o2)c1`, for which the zone of inhibition at 100 µg/mL was found to be 21 mm in the assay on Pseudomonas aeruginosa [1], 19 mm in the assay with Bacillus subtilis [2], 20 mm in the assay with Staphylococcus aureus [3] and 19 mm with Escherichia coli [8]. Moreover, the Time turned out to be 5.24 s in the assay with Mus musculus [4], 4.99 s in the assay with Mus musculus [5], 5.38 s in the assay on Mus musculus [11] and 5.04 s with Mus musculus [12]. Also, the zone of inhibition at 50 µg/mL with Pseudomonas aeruginosa [6] came out at 18 mm; in the assay on Bacillus subtilis [7] it was 12 mm; in the assay on Escherichia coli [9] it was 15 mm; in the assay with Staphylococcus aureus [10] it was 15 mm.

Turning to `COc1ccc(F)cc1-c1cccc(-c2n[nH]c(=S)o2)c1`, the zone of inhibition at 100 µg/mL turned out to be 19 mm in the assay with Pseudomonas aeruginosa [1], 19 mm with Bacillus subtilis [2], 17 mm in the assay on Staphylococcus aureus [3] and 20 mm in the assay on Escherichia coli [8]. The Time with Mus musculus [4] was 5.74 s; in the assay on Mus musculus [5], 5.22 s; with Mus musculus [11], 8.41 s; with Mus musculus [12], 6.35 s. The zone of inhibition at 50 µg/mL stood at 14 mm with Pseudomonas aeruginosa [6], 12 mm in the assay on Bacillus subtilis [7], 8 mm in the assay on Escherichia coli [9] and 12 mm with Staphylococcus aureus [10].
